1 molecule from ChEMBL document CHEMBL4414568, “Development of Novel Irreversible Pyruvate Kinase M2 Inhibitors” (J Med Chem, 2019) can be followed below.

The subject of one data set is LNCaP. Put plainly: Antiproliferative activity against human LNCAP cells assessed as reduction in cell viability incubated for 24 hrs by MTT assay. Format: functional, cell-based. The procedure, abridged:
(§1)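 Cells seeded at 3,500 per well in 10% FBS and left overnight, then exposed to test agent or vehicle in 5% FBS for 24 h. MTT added for 1 h, then medium swapped for DMSO and absorbance read at 560 nm. Viability given as percent of vehicle-treated control. Run in triplicate.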

A further data set relates to NCI-H1975. In words: Antiproliferative activity against human NCI-H1975 cells harboring EGFR mutant assessed as reduction in cell viability incubated for 24 hrs by MTT assay. It counts as functional, cell-based. To be noted: NCI-H1975, 24 h. An outline of the steps: as §1
The test system of the next data set is NCI-H460. In words: Antiproliferative activity against human H460 cells expressing wild type EGFR assessed as reduction in cell viability incubated for 24 hrs by MTT assay. It counts as functional, cell-based. The following applies: NCI-H460, 24 h. The procedure, abridged:
as §1

Data set [1] has as its target T1, Pyruvate kinase PKM (Homo sapiens, UniProt P14618). In words: Binding affinity to PKM2 in human PC9 cells incubated for 1 hr by ABPP-SILAC assay. It counts as cell-based. An outline of the steps: (§2)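 PC-9 cells passaged at least six times in SILAC DMEM with 10% dialyzed FBS plus 100 µg/mL light or 13C/15N-labeled Arg/Lys. Heavy cells got ABPP probe (1 µM) and light cells DMSO, 1 h at 37 °C. Cells mixed 1:1, sonicated, spun at 100,000g, protein normalized to 1 mg/mL. Click biotin-azide, streptavidin bead pulldown 16 h at 4 °C, SDS-PAGE, on-bead trypsin digestion, LC-MS/MS.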

Data set [2] concerns the target L-lactate dehydrogenase A chain (Homo sapiens) (UniProt P00338). Put plainly: Binding affinity to LDHA in human PC9 cells incubated for 1 hr by ABPP-SILAC assay. It counts as cell-based. The procedure, abridged: as §2
For data set [3], the target named is T2, Malonate--CoA ligase ACSF3, mitochondrial (Homo sapiens) (UniProt Q4G176).
T2 sequence (whole entry): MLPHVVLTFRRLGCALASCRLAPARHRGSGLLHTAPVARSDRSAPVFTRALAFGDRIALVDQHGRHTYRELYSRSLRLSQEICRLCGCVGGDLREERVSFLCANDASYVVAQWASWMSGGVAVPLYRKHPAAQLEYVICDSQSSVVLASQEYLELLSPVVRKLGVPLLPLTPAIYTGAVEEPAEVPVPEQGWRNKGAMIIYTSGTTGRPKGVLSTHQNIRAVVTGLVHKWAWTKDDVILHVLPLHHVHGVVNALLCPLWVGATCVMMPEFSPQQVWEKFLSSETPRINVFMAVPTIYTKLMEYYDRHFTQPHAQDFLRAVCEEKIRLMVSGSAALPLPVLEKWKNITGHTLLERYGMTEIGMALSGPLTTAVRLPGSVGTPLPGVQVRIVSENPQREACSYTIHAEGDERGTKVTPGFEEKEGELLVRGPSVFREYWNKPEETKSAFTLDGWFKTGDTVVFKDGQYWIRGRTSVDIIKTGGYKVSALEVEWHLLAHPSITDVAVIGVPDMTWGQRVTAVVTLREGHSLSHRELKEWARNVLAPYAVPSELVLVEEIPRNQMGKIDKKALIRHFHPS
In words: Binding affinity to ACSF3 in human PC9 cells incubated for 1 hr by ABPP-SILAC assay. Format: cell-based. The procedure, abridged:
as §2

Data set [4] has as its target T1, Pyruvate kinase PKM. In words: Inhibition of recombinant human PKM2 expressed in Escherichia coli at 0.125 to 0.5 uM using PEP as substrate incubated for 20 mins by OxiRed probe-based colorimetric assay relative to control. An outline of the steps:
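Recombinant PKM1 or PKM2 incubated with compound at room temperature for 20 min. Remaining activity measured by the same colorimetric kit: PEP + […], PK then pyruvate oxidase, H2O2 read-out. n = 3.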

Data set [5] deals with T1, Pyruvate kinase PKM. Put plainly: Inhibition of PKM2 in human PC9 cells assessed as reduction in STAT3 expression incubated for 24 hrs by Western blot analysis. It counts as cell-based. The procedure, abridged: (§3)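 PC-9 cells seeded at 5 × 10^5 cells/mL; after 24 h given 0–1 µM compound or DMSO for 24 h. Lysates run on 10% SDS-PAGE, transferred to nitrocellulose, probed for PKM2, EGFR, p-STAT3, STAT3, p-β-catenin, β-catenin and β-actin with HRP secondaries, ECL detection.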

The target of data set [6] is T1, Pyruvate kinase PKM. Put plainly: Inhibition of PKM2 in human PC9 cells assessed as reduction in STAT3 phosphorylation at 0.5 uM incubated for 24 hrs by Western blot analysis. It counts as cell-based. An outline of the steps: as §3
Data set [7] deals with PC-9. In words: Induction of ROS production in human PC9 cells at 0.25 and 0.5 uM incubated for 6 hrs by H2DCFDA dye-based fluorescence assay. It counts as functional, cell-based. An outline of the steps:
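PC-9 cells at 2 × 10^4 per well, after 24 h treated with compound or DMSO for 6 h. Cells washed, given 1X ROS label in assay buffer for 45 min at 37 °C in the dark, fluorescence read at Ex/Em 495/529 nm as an end point. n = 3.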

The subject of data set [8] is PC-9. Put plainly: Antitumor activity against human PC9 cells xenografted in athymic nude mouse assessed as reduction in tumor weight at 10 mg/kg, ip administered once daily for 25 days measured post-last dose. Format: functional, organism-based. The procedure, abridged:
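Female nude mice, 6 weeks old, given s.c. 1 × 10^6 PC-9 cells in Matrigel (1:1). From day 7, once-daily i.p. vehicle or 10 mg/kg compound in sterile water with 0.5% methylcellulose and 0.1% Tween-80, n = 8 per group, for 25 days. Tumor volume and body weight followed, tumors weighed at end.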

The test system of data set [9] is Mus musculus. In words: In vivo inhibition of PKM2 in human PC9 cells xenografted in athymic nude mouse assessed as reduction in PKM2 expression at 10 mg/kg, ip administered once daily for 25 days measured post-last dose by Western blot analysis. It counts as functional, organism-based. The procedure, abridged:
(§4)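 Tumors from PC-9 xenograft nude mice given 10 mg/kg i.p. daily or vehicle for 25 days (n = 8 per group) were lysed for Western blots of PKM2, EGFR, Stat3 and β-catenin. Bands quantified by ImageJ and normalized to GAPDH.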

For data set [10], the system named is Mus musculus. In words: In vivo inhibition of PKM2 in human PC9 cells xenografted in athymic nude mouse assessed as reduction in beta-catenin expression at 10 mg/kg, ip administered once daily for 25 days measured post-last dose by Western blot analysis. It counts as functional, organism-based. An outline of the steps:
as §4

A further data set has as its system PC-3. Put plainly: Antiproliferative activity against human PC3 cells assessed as reduction in cell viability incubated for 24 hrs by MTT assay. The following applies: PC-3, 24 h. Format: functional, cell-based. An outline of the steps: as §1
In data set [11] the test system is PC-9. In words: Effect on basal extracellular acidification rate in human PC9 cells at 0.25 to 1 uM measured after 4 hrs in absence of glucose by seahorse XF96 flux analyser based assay. The following applies: pc-9, 4 h. It counts as cell-based. An outline of the steps: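 PC-9 cells, 5 × 10^4 per well, seeded 24 h ahead, then treated with DMSO or compound at 0.25, 0.5 or 1 µM for 4 h at 37 °C. Cells held 1 h without CO2 in glycolysis medium. Seahorse glycolysis stress test with serial injections of 10 mM glucose, oligomycin and 50 mM 2-DG; ECAR and OCR recorded together. Six wells per point.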

The structures appear in SMILES notation. Activity calls are given as the source filed them. No cut-off for these calls is given here.

T1 sequence (P14618 2-531 limits assumed): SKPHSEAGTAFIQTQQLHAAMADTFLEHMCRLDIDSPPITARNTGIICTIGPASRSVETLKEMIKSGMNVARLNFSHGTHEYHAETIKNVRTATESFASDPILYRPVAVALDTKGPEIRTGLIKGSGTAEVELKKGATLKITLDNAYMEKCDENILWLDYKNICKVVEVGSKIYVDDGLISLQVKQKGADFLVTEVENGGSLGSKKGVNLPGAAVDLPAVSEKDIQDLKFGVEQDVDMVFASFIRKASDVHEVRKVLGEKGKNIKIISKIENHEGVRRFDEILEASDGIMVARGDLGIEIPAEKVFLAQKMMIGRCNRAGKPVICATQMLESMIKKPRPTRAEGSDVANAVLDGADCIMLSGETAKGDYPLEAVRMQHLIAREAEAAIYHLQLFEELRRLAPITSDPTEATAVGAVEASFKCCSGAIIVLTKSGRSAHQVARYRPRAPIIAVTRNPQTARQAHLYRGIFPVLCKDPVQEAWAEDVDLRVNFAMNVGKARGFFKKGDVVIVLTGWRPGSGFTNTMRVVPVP

With `C#CC(=O)Nc1ccc(-n2nc(CCC(=O)NC)cc2-c2ccc(-c3ccc(C(F)(F)F)cc3)cc2)cc1`, the 50% inhibitory concentration (IC50) in the data set on LNCaP is above 2000 nM; in the data set on NCI-H1975, 1000 nM; with NCI-H460 it was 1500 nM; in the data set with PC-3 it was 600 nM. Further, the outcome (on Pyruvate kinase PKM [1]; in data set [2]; in data set [3]; with PC-9 [8]) was Active. Further, the inhibition on Pyruvate kinase PKM [4] is 30%; at Pyruvate kinase PKM [5] it was “Dose-dependent effect”. The inhibition entry on Pyruvate kinase PKM [6] was “inactive”. Also, the result in the data set on PC-9 [7] was inactive. The inhibition result in the data set on Mus musculus [9] and with Mus musculus [10] was “Active” in each case. In addition, in the data set with PC-9 [11], the Activity entry was “Non-Toxic”.
